Results taken from PMC3999706 (Biochemistry, 2013).
Values joined by “and” are separate entries in the source; they are usually repeats but may differ in a detail not shown here. Identical values can stand only once. Like-named read-outs stand apart in the source and are kept apart here.

Key:
[1] = system: Fe(II) Vc H-NOX; experiment: Stopped-flow kinetics and affinity of gaseous ligand binding to Fe; set-up: species or system Vibrio cholerae; conditions: for koff / Kd: Fe(II) Vc H-NOX, NO: 6c complex; for koff: displacement method; for Kd: calculated from kon and koff; for koff of 5c Vc H-NOX-NO complex, fast phase / koff of 5c Vc H-NOX-NO complex, slow phase: displacement with CO/dithionite
[2] = target: sGC; conditions: 6c complex, ref [5], cited from earlier work
[3] = target: Ferrous Ns H-NOX; conditions: ref [5], cited from earlier work
[4] = system: Fe(II) Vc H-NOX; experiment: Autoxidation of Fe; format: biochemical, Vibrio cholerae
Summary of the method: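 Recombinant Vc H-NOX was expressed in E. coli Rosetta 2(DE3)pLysS (heme and δ-aminolevulinic acid supplemented, IPTG, 48 h at 20 °C) and purified on TALON resin. The anaerobic Fe(II) protein was mixed with O2 by stopped-flow in 20 mM HEPES pH 7.3, 50 mM NaCl, 10% glycerol. Spectral changes were followed by diode-array over 65.5 s, and kobs was taken from single-exponential fits under pseudo-first-order conditions.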

[5] = system: Fe(II) Ns H-NOX; conditions: ref [14]; cited from earlier work
[6] = target: Fe(III) Vc H-NOX (Vibrio cholerae, UniProt Q9KLM3); experiment: biochemical; format: binding
[7] = estimated by computer simulation of A420 time courses

## [C-]#[O+] [CO, Carbon monoxide]
[1]; 24 °C
  koff: 0.85 s⁻¹
[1]
  Kd: 0.77 µM
[2]; read-out: affinity of CO for sGC (KD)
  Kd: 260 µM
[3]; read-out: KD(CO) of ferrous Ns H-NOX
  Kd: 1.4 µM

## nitric oxide [NO]
[1]; 24 °C
  koff: 0.3 s⁻¹
[1]
  Kd: 0.00027 µM
[1]; [7]
  k1 (second NO binding to 6c complex): 2.5e+07 M⁻¹ s⁻¹
  k-1 (dissociation of quaternary complex): 4500 s⁻¹
[1]; excess NO, hyperbolic fit of kobs versus [NO], 24 °C
  k2 (limiting rate of 5c heme-NO complex formation): 720 s⁻¹
[1]; excess NO, 29% overall reaction
  koff of 5c Vc H-NOX-NO complex, fast phase: 0.01 s⁻¹
[1]; excess NO, 71% overall reaction
  koff of 5c Vc H-NOX-NO complex, slow phase: 0.001 s⁻¹
[1]; stoichiometric NO (2.5 μM each), 24 °C, global analysis
  overall conversion rate of 6c to 5c Vc H-NOX-NO complex: ~ 0.01 s^−1
[1]; stoichiometric NO, 16% overall reaction
  koff of 5c Vc H-NOX-NO complex, fast phase: 0.01 s⁻¹
[1]; stoichiometric NO, 84% overall reaction
  koff of 5c Vc H-NOX-NO complex, slow phase: 0.001 s⁻¹
[1]; y-intercept of kobs versus low [NO]
  k-2 (re-association of NO with 5c Vc H-NOX): 1.9 s⁻¹
[2]; read-out: affinity of NO for sGC (KD)
  Kd: 0.054 µM
[3]; read-out: KD(NO) of ferrous Ns H-NOX
  Kd: 0.00017 µM

## O=O [O2]
[4]; 3 μM Fe(II) Vc H-NOX, 100-600 μM O2, 24 °C, A429
  second order reaction rate constant (slope of kobs versus [O2]): 4.8 M⁻¹ s⁻¹
[4]; k4 = slope × KD(O2)
  autoxidation rate of Fe(II) Vc H-NOX to ferric state (k4): 0.06 s^−1 and ~ 0.06 s^−1
[3]; read-out: KD for O2 of Ns H-NOX, measured using a high pressure cell
  Kd: 13000 µM
[5]
  autoxidation rate of Fe(II) Ns H-NOX: ~ 0.05 hr^−1 and 0.05 hr^−1

## c1c[nH]cn1 [Im, imidazole]
[6]
  Kd: 4200 µM
